Assay outcomes (PubChem BioAssay)
LGR2 antag: blocks bursicon-induced cAMP signaling via Drosophila LGR2 | actives 0.35% (n = 380,000) | HEK293 LGR2, CRE-luciferase, bursicon-stimulated, 4 h | AID 720647 | inhibition, % at 9.99 µM;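 active = drop in luminescence signal, shown as inhibition above about 50% in the replicate tests, limit read from the data, passing the limit was not always enough; inconclusive = probably only some replicates passing the limit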;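 also: agonist challenge used bursicon conditioned medium at about half maximal strength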
rRNA inh HTS: inhibits bacterial ribosomal RNA function over humanized ribosomes | E. coli WT GFP vs humanized-ribosome RFP mutants, fluorescence, 24 h; stronger effect = lower value; DMSO median 0, no signal -100 | actives 1.6% (n = 350,000) | GFP signal change (wild-type ribosome), % (no concentration beside the values) | AID 720706;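 active = significant combined selectivity score with lowered wild-type GFP, culture density cut under 30%, mutant RFP and density less affected; inactive = any of these conditions unmet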
E-sel inducer: induces E-selectin expression in human endothelial cells; activation, % at 7.58 µM; actives 0.37% (n = 260,000); P16581; HUVEC E-selectin immunofluorescence imaging; normalized: neutral wells 0, TNF-alpha wells 100;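 active = mean E-selectin-positive cell signal at least 10% of the positive control, reached in at least 60% of replicates, without over 20% cell loss; inconclusive = no rule given, readout overlaps actives, possibly toxicity-flagged; inactive = the rest, including those meeting only one limit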
Target sequence (P16581 whole entry, looked up): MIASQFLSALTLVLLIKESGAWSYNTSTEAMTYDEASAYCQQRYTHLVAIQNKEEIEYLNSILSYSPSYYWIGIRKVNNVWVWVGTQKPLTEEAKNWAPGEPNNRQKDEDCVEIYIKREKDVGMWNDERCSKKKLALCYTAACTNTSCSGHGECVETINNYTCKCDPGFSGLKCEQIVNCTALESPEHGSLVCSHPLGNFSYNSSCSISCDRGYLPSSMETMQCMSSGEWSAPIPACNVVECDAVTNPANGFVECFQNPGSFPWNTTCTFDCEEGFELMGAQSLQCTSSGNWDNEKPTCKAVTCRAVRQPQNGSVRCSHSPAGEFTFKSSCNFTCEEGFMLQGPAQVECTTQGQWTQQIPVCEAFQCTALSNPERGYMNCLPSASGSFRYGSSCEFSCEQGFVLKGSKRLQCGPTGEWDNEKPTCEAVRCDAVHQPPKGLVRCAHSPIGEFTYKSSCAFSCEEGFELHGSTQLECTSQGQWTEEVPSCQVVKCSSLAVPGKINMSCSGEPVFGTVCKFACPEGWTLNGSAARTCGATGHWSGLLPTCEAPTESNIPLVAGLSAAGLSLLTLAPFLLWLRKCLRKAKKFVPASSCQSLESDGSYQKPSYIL
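assay system = HUVEC, human umbilical vein endothelial cells | input = 3,000 HUVEC seeded per well | medium = EGM-2 growth medium on 0.1% gelatin-coated wells | dosing = one compound dose added by pin transfer | signal = immunofluorescence imaging | read-out basis = % PE-positive cells | control set = TNF-alpha, DMSO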
EWS-Fli block: EWS/Fli transcriptional activity inhibition; A673 NR0B1-luciferase reporter, viability-normalised; inhibition, % at 12.6 µM; actives 0.67% (n = 350,000);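 active = mean inhibition of at least 50% after viability correction, with every replicate also passing that limit; inconclusive = mean reaches 50% but only one of two replicates passes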;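 also: firefly luciferase signal divided by Alamar Blue viability fluorescence both relative to DMSO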
AID977621: growth inhibition of wild-type GFP E. coli, dose response, H69 mutant RFP, cherry-pick; shares compounds with rRNA inh HTS; E. coli wild-type GFP strain growth, fluorescence, 24 h; activity change, negative = inhibition at 50 µM; 1,900 tested, under 10 active; AID 977621;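 active = Wild-type ribosome reporter drop at least double the humanized mutant ribosome reporter drop, growth loss under a set limit; inconclusive = no clear call, values can overlap the other calls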;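 also: wild-type GFP and H69 mutant RFP strains grown together 50/50 in each well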
AID977628: E. coli growth inhibition, wild-type GFP versus h24 humanized RFP strain, dose response, h24 mutant RFP vs wild-type GFP, cherry-pick; shares compounds with rRNA inh HTS; E. coli WT GFP strain growth, fluorescence, 24 h; activity change, negative = inhibition at 50 µM; 1,900 tested, under 10 active;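 active = compound lowering the normal-ribosome reporter at least twice as much as the humanized-ribosome reporter, growth loss under a set limit; inconclusive = no clear call, values can overlap the other calls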;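 also: wild-type GFP and h24 humanized RFP strains co-cultured 1 to 1 per well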
Hits are given with their value; - = inactive; ? = inconclusive; . = no result given. Hits are enriched below; roughly 2.4% of the tested compounds scored in any of these assays.

SMILES | LGR2 antag | rRNA inh HTS | E-sel inducer | EWS-Fli block | AID977621 | AID977628
NC(=O)c1ccsc1NC(=O)COC(=O)CCOc1ccccc1 | - | -23 | - | - | - | .
CC1Cc2ccccc2N1C(=O)CN1C(=O)NC(C)(CCc2ccccc2)C1=O (stereo not given) | - | -18 | . | - | - | -
COCC(=O)N1C[C@@H](C)[C@@H](OC)CN(C)C(=O)c2ccc(NC(=O)c3ccccc3)cc2OC[C@H]1C | - | - | - | - | . | .
COC(=O)C[C@H]1CC[C@H]2[C@@H](COc3ccc(NC(=O)Nc4cccc(C#N)c4)cc3C(=O)N2C)O1 | - | - | - | - | . | .
Cn1c(=O)n(C)c2cc([N+](=O)[O-])c(N3CCN(C(=O)c4cccc(F)c4)CC3)cc21 | - | -18 | . | - | - | ?
CC(C)OC(=O)c1sc2nc(-c3ccccc3)ccc2c1N | - | -26 | . | - | - | ?
O=C(c1ccc2c3c(cccc13)CC2)N1CCN(c2ncccn2)CC1 | - | -28 | . | - | - | -
O=C(C[C@H]1CC[C@H](NC(=O)c2ccncc2)[C@H](CO)O1)NCc1ccncn1 | - | - | - | . | . | .
C[C@H](CO)N1C[C@H](C)[C@@H](CN(C)Cc2ccncc2)Oc2ccc(NC(=O)CCCN(C)C)cc2CC1=O | - | - | - | - | . | .
CN1CCN(C(=O)C[C@@H]2C=C[C@H](NC(=O)Nc3ccccc3F)[C@H](CO)O2)CC1 | - | - | - | - | . | .
COc1ccc(/C=C2\SC(=S)N(CCCC(=O)N3CCOCC3)C2=O)cc1 | - | - | - | . | . | .
CC(C)C#Cc1cnc2c(c1)C(=O)N([C@H](C)CO)C[C@H](C)[C@@H](CN(C)S(=O)(=O)c1cn(C)cn1)O2 | - | - | - | - | . | .
Cn1c(=O)n(C)c2cc([N+](=O)[O-])c(N3CCN(C(=O)c4cccc(Cl)c4)CC3)cc21 | - | . | - | . | . | .
CC(=O)Nc1ccc(OCc2nnc(-c3ccccc3)o2)cc1 | - | -23 | - | - | ? | -
C[C@]12C(=O)N(c3ccc(F)cc3)C(=O)N1[C@@H]1c3ccccc3OC[C@@H]1[C@H]2c1ccccc1 | - | -25 | . | - | - | -
CSc1ccc(CN(C)C(=O)C(c2ccccc2)c2ccccc2)cc1 | - | -21 | . | - | - | ?
COCC(=O)N1[C@@H]2CN(C(=O)Nc3ccccc3F)c3ccccc3[C@@H]2[C@@H]1CO | - | -18 | - | - | - | ?
O=c1c2cc(Br)ccc2[nH]c(=S)n1Cc1ccccc1 | - | -36 | - | - | - | .
O=C(N/N=C/C(Cl)=C/c1ccccc1)c1ccncc1 | - | - | . | - | . | .
CC(C)NC(=O)N(C)C[C@@H]1Oc2ncc(C#Cc3ccc(F)cc3)cc2C(=O)N([C@@H](C)CO)C[C@H]1C | - | - | - | - | . | .
CO[C@H]1CN(C)C(=O)c2cc(NC(=O)Cc3ccccc3)ccc2OC[C@H](C)N(CC2CC2)C[C@H]1C | - | - | - | - | . | .
Cc1cc(C)nc(SCc2cn3c(C)cccc3n2)n1 | - | -19 | - | - | . | ?
Cc1ccc(NC(=O)c2cccs2)cc1[N+](=O)[O-] | - | -28 | . | - | - | .
C[C@H](CO)N1C[C@H](C)[C@@H](CN(C)C(=O)Nc2cccc3ccccc23)Oc2ccc(NC(=O)Cn3cnnn3)cc2CC1=O | - | - | - | . | . | .
O=C1OC[C@@H]2CCCN2C(=O)[C@@H](CC(=O)N(CCO)Cc2ccccc2)C/C=C\C[C@H]1Cc1ccc(F)cc1 | - | -21 | - | - | - | -
COc1cc2ccccc2cc1C(=O)NCC(c1cccs1)N(C)C (stereo not given) | - | -24 | . | - | ? | -
Cn1c(CO)cnc1SCC(=O)c1ccc(Br)cc1 | - | -21 | . | - | - | -
C[C@H]1CCc2cnnn2COCCNC1=O | . | - | . | . | . | .
Cc1[nH]c2ccccc2c1/C=N/NC(=O)c1ccccc1 | - | - | - | - | . | .
C[C@@H]1CN([C@@H](C)CO)C(=O)c2cc(C#CCN(C)C)cnc2O[C@H]1CN(C)S(C)(=O)=O | - | - | - | - | . | .
